Assay results reported in PubChem BioAssay.
Results filed as inconclusive are left out.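 How the source made its calls, unless noted: active means viability at or below 27.92% in each of two runs, the all-compound median minus 4 SD; inconclusive means no clear call, values can overlap the other calls; inactive means the rest.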

Tests used:
[1] = S. cerevisiae growth inhibition in permissive medium (OD615), pilot counter-assay for S. cerevisiae lifespan shortening project, permissive growth control (AID 705;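 active means growth inhibition above 25% in both replicates, a cutoff set 3 SD above the mean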); settings: OD615, 24 h, at 10 µM, active compounds read high
Outline: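 assay system = Saccharomyces cerevisiae strain carrying genetically modified DeaD replicative-lifespan system | medium = SC raffinose/galactose permissive medium | dosing = 10 µM single dose, 0.25% DMSO | schedule = 24 h compound exposure at 30 °C after 4 h pre-growth | measured by = OD at 615 nm | read-out basis = growth inhibition from lowered OD615 after 24 h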

[2] = S. cerevisiae growth inhibition in restrictive medium, OD615, pilot screen, restrictive growth control, yeast lifespan reduction project (AID 706;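 active means growth inhibition above a set limit, 3 SD over mean compound inhibition, in both replicates, cut at about 43% in these data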;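 further: modified DeaD lifespan yeast strain shifted to restrictive glucose medium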); settings: OD615, 48 h, at 10 µM, active compounds read high
Outline: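 Buffer or medium: CSMM-D glucose medium. Material: genetically modified Saccharomyces cerevisiae, DeaD replicative lifespan assay strain. Times: 48 h compound exposure at 30 °C. Measured by: optical density at 615 nm.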

[3] = doxorubicin toxicity protection in MRP-1 cells – H69AR cells, CellTiter-Glo, duplicate, MRP-1 activator project, pilot screen (AID 807;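 active means viability increase at or above a cutoff of the median across tested compounds plus 3 SD, cut at about 8.5% in these data, passing the limit was not always enough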;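 further: compound pretreatment 18-22 h then 72 h combined with doxorubicin; 0% = doxorubicin alone and 100% = vehicle without doxorubicin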); settings: H69AR viability with doxorubicin, CellTiter-Glo luminescence; at 10 µM; active compounds read high
[4] = viability of HCT116 without oncogenic beta-catenin – human colon tumor cells, pilot screen (AID 823;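 active means cell viability at or below a set limit in both duplicate runs, the limit being the all-compound median minus 4 SD, cut at about 23% in these data, passing the limit was not always enough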;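 further: 0% = wells killed by 20 µM Hyamine and 100% = untreated DMSO cell wells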); settings: HCT116 beta-catenin knockout viability, CellTiter-Glo, 60 h; at 10 µM; active compounds read low
[5] = viability of PTEN-null HCT116 cells – cell-based, HCT116 clonal line, CellTiter-Glo, pilot screen (AID 824); settings: HCT116 PTEN-deleted viability, 60 h, at 10 µM, active compounds read low;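 further: 0% = 20 µM Hyamine control and 100% = vehicle cell control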
[6] = RAM pathway blockade in budding yeast – dse1pr::URA3 reporter, 5-FOA selection, pilot screen (AID 869;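 active means inhibition over a set limit, the all-compound mean plus 3 SD, in both replicate runs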;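 further: 0% = DMSO wells with no growth and 100% = 10 µM 1-NA-PP1 with full growth; RAM network block rescues cells from 5-FOA so hits raise OD615 growth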); settings: S. cerevisiae dse1pr::URA3 5-FOA growth, OD615, 2 d; at 10 µM; active compounds read high; strain carries analog-sensitive mutant Cbk1 kinase
[7] = RAM signaling pathway blockade in yeast – S. cerevisiae, Pdr1DBD-CYC8 efflux-inhibited sensitized strain, primary screen (AID 1298;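 active means RAM network inhibition above 8.4% in each of two replicates, 3 SD over the compound average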;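 further: 0% = DMSO untreated cells without growth and 100% = 10 µM 1-NA-PP1 full growth; higher means more yeast growth rescued from 5-FOA killing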); settings: S. cerevisiae cbk1-as DSE1-URA3 strain, 5-FOA growth OD615, 2 d; at 50 µM; active compounds read high

Cn1c(C(=O)N2CCC(C(N)=O)CC2)cc2c(=O)n(C)c3ccccc3c21
inactive: growth inhibition [1] -2.25% | growth inhibition [2] 1.93% | viability increase [3] -0.97% | viability [4] 110% | viability [5] 99.3% | inhibition [6] 0.085% | RAM network inhibition [7] 2.21%

Cn1c(SCC(=O)Nc2ccccc2F)nnc1-c1cccnc1
inactive: growth inhibition [1] -5.35% | growth inhibition [2] -5.78% | viability increase [3] -0.11% | viability [4] 100% | viability [5] 92.8% | inhibition [6] 1.01% | RAM network inhibition [7] -1.31%

COc1ccc(CCNC(=O)COC(=O)c2cnc(C)cn2)cc1OC
inactive: growth inhibition [1] -8.52% | growth inhibition [2] -14.6% | viability increase [3] 1.73% | viability [4] 106% | viability [5] 100% | inhibition [6] 0.395% | RAM network inhibition [7] 2.42%

CCOC(=O)c1c(C)oc2cc(Br)c(OC(C)C(=O)OCC)cc12 (configuration not stated)
inactive: growth inhibition [1] -10.4% | growth inhibition [2] -5.88% | viability increase [3] -0.93% | viability [4] 85.4% | viability [5] 92% | inhibition [6] 1.76% | RAM network inhibition [7] 0.98%

CCOc1ccc(NC2CCN(C(C)=O)CC2)cc1
inactive: growth inhibition [1] -12.8% | growth inhibition [2] -7.46% | viability increase [3] 0.27% | viability [4] 95.2% | viability [5] 97% | inhibition [6] 0.625% | RAM network inhibition [7] 6.44%

Cc1c(Br)cc(C(=O)NCCCN2CCOCC2)c(C)c1C
inactive: growth inhibition [1] -0.405% | growth inhibition [2] -4.69% | viability increase [3] -3.23% | viability [4] 94.8% | viability [5] 93.6% | inhibition [6] 0.595% | RAM network inhibition [7] 0.82%

O=C(C1CCN(S(=O)(=O)c2ccc(F)cc2)CC1)N1CCOCC1
inactive: growth inhibition [1] -6.2% | growth inhibition [2] -6.82% | viability increase [3] 0.84% | viability [4] 103% | viability [5] 103% | inhibition [6] 2.23% | RAM network inhibition [7] 1.75%

CN1CCN(c2ccccc2NC(=O)Cc2cn(C)c3ccccc23)CC1
inactive: growth inhibition [1] 3.05% | growth inhibition [2] -4.69% | viability increase [3] -2.96% | viability [4] 92.8% | viability [5] 93.7% | inhibition [6] -0.845% | RAM network inhibition [7] 2.59%

Cc1cc(C)nc(NS(=O)(=O)c2ccc(NC(=O)c3ccco3)cc2)n1
inactive: growth inhibition [1] -5.44% | growth inhibition [2] -11.7% | viability increase [3] -1.87% | viability [4] 100% | viability [5] 95.9% | inhibition [6] 0.26% | RAM network inhibition [7] 2.44%

COc1ccc(OCC(O)CN2CCCCC2)cc1 (configuration not stated)
inactive: growth inhibition [1] -7.21% | growth inhibition [2] -11.1% | viability increase [3] -1.52% | viability [4] 95% | viability [5] 101% | inhibition [6] 1.59% | RAM network inhibition [7] 0.52%

COc1ccc(S(=O)(=O)Cc2ccc(C(=O)NCc3cccs3)o2)cc1
inactive: growth inhibition [1] -2.92% | growth inhibition [2] -21.2% | viability increase [3] -4.71% | viability [4] 94.7% | viability [5] 87.1% | inhibition [6] 1.21% | RAM network inhibition [7] 3.04%

Cc1ccnc(N2C(=O)c3ccccc3C2Nc2ccc3c(c2)OCCO3)c1 (configuration not stated)
inactive: growth inhibition [1] -12.4% | growth inhibition [2] 3.42% | viability increase [3] 1.16% | viability [4] 99.7% | viability [5] 90.1% | inhibition [6] 0.135% | RAM network inhibition [7] 3.93%

COc1ccc(-c2nnc(COc3ccc4ccccc4c3)o2)cc1OC
inactive: growth inhibition [1] -7.47% | growth inhibition [2] -22.7% | viability increase [3] -0.12% | viability [4] 99.7% | viability [5] 91.6% | inhibition [6] 1.22% | RAM network inhibition [7] 8.07%

COc1ccc(-c2nc(CS(=O)CC(=O)NCc3cccnc3)c(C)o2)cc1 (configuration not stated)
inactive: growth inhibition [1] 2.57% | growth inhibition [2] -2.7% | viability increase [3] -4.05% | viability [4] 89.3% | viability [5] 92.5% | inhibition [6] 1.14% | RAM network inhibition [7] 1.62%

Cc1cc(NC(=O)CSc2nnc(Cn3c(=O)sc4ccccc43)n2-c2ccccc2C)no1
inactive: growth inhibition [1] -0.97% | growth inhibition [2] -2.43% | viability increase [3] -1.05% | viability [4] 89% | viability [5] 87% | inhibition [6] 1.27% | RAM network inhibition [7] 7.59%

CSc1nnc2c(n1)OC(c1ccc(C(=O)O)cc1)N(C(C)=O)c1ccccc1-2 (configuration not stated)
inactive: growth inhibition [1] -1% | growth inhibition [2] 13.2% | viability increase [3] 0.23% | viability [4] 102% | viability [5] 96.6% | inhibition [6] 1.57% | RAM network inhibition [7] 3.34%

Cn1ccnc1SC(=O)N1c2ccccc2Sc2ccccc21
inactive: growth inhibition [1] 0.525% | growth inhibition [2] 0.605% | viability increase [3] -0.9% | viability [4] 88.8% | viability [5] 91.4% | inhibition [6] 1.25% | RAM network inhibition [7] 3.37%

C=CCSc1nnc2c(n1)[nH]c1c(C)cccc12
inactive: growth inhibition [1] -27.3% | growth inhibition [2] 3.13% | viability increase [3] -5.97% | viability [4] 64.6% | viability [5] 65.6% | inhibition [6] 1.71% | RAM network inhibition [7] 5.38%

CCN1CCN(c2ncnc3c2sc2nc(N4CCOCC4)c4c(c23)CCC4)CC1
inactive: growth inhibition [1] -5.5% | growth inhibition [2] -14.1% | viability increase [3] -4.51% | viability [4] 85.1% | viability [5] 86.3% | inhibition [6] 0.195% | RAM network inhibition [7] 5.27%

Cc1ccc(NC(=O)NCCN2C(=O)C3C4C=CC(C4)C3C2=O)cc1 (configuration not stated)
inactive: growth inhibition [1] -8.32% | growth inhibition [2] 10.9% | viability increase [3] -0.07% | viability [4] 98% | viability [5] 102% | inhibition [6] 0.865% | RAM network inhibition [7] 1.04%

Cc1cccn2c(=O)c3cc(C#N)c(=NC(=O)c4ccccc4)n(Cc4ccco4)c3nc12
inactive: growth inhibition [1] -4.6% | growth inhibition [2] -12.7% | viability increase [3] -1.26% | viability [4] 72.7% | viability [5] 62.2% | inhibition [6] 1.75% | RAM network inhibition [7] 4.04%

COCCNC(=O)CN1C(=O)CC(C)(C)S(=O)(=O)c2ccccc21
inactive: growth inhibition [1] -2.02% | growth inhibition [2] -10.2% | viability increase [3] 1.42% | viability [4] 109% | viability [5] 101% | inhibition [6] 0.31% | RAM network inhibition [7] -0.36%

O=C(NCC1CCCO1)c1ccc2c(=O)n(CCc3ccccc3)c(=O)[nH]c2c1 (configuration not stated)
inactive: growth inhibition [1] -3.02% | growth inhibition [2] -27% | viability increase [3] -1.15% | viability [4] 104% | viability [5] 102% | inhibition [6] 4.28% | RAM network inhibition [7] 3.8%

Cc1cc(C)n2nc(SCC#N)nc2n1
inactive: growth inhibition [1] -7.25% | growth inhibition [2] -4.04% | viability increase [3] -2.41% | viability [4] 95.4% | viability [5] 95.4% | inhibition [6] 0.2% | RAM network inhibition [7] 4.36%

Cn1c(NC(=O)c2cccs2)cc(=O)n(C)c1=O
inactive: growth inhibition [1] 7.14% | growth inhibition [2] 0.885% | viability increase [3] -1.55% | viability [4] 107% | viability [5] 95.5% | inhibition [6] 0.13% | RAM network inhibition [7] -1.35%

O=C(NC1=NCCS1)c1csc2ccccc12
inactive: growth inhibition [1] -9.29% | growth inhibition [2] 27.3% | viability increase [3] -3.86% | viability [4] 74% | viability [5] 79% | inhibition [6] 1.16% | RAM network inhibition [7] 1.26%

COc1ccc(N2C(=O)C3CCCN3C2c2cc(OC)c(OC)cc2OC)cc1 (configuration not stated)
inactive: growth inhibition [1] 8.35% | growth inhibition [2] 5.12% | viability increase [3] -3.74% | viability [4] 102% | viability [5] 90.4% | inhibition [6] 0.47% | RAM network inhibition [7] 7.38%

Cn1c(NC(=O)C2CCCO2)cc(=O)n(C)c1=O (configuration not stated)
inactive: growth inhibition [1] 0.76% | growth inhibition [2] 1.36% | viability increase [3] -0.7% | viability [4] 103% | viability [5] 99.8% | inhibition [6] 0.565% | RAM network inhibition [7] -0.47%

CCC(=O)N1c2ccccc2-c2nnc(SC)nc2OC1c1ccc(N(C)C)cc1 (configuration not stated)
inactive: growth inhibition [1] -3.95% | growth inhibition [2] 4.3% | viability increase [3] -6.55% | viability [4] 93.8% | viability [5] 91.5% | inhibition [6] 3.08% | RAM network inhibition [7] 1.82%

CCC(C)NS(=O)(=O)c1ccc(NC(=O)c2c(-c3ccccc3)noc2C)cc1 (configuration not stated)
inactive: growth inhibition [1] -6.46% | growth inhibition [2] -11% | viability increase [3] -0.12% | viability [4] 86.3% | viability [5] 71.1% | inhibition [6] 0.48% | RAM network inhibition [7] 5.94%

Cc1ccc2oc(Nc3nc(C)cc(C)n3)nc2c1
inactive: growth inhibition [1] -6.34% | growth inhibition [2] 13.1% | viability increase [3] 0.49% | viability [4] 102% | viability [5] 94.8% | inhibition [6] 1.01% | RAM network inhibition [7] 0.61%

[O-]/[N+](=C/c1cccnc1)c1ccc(Br)cc1
inactive: growth inhibition [1] -11.4% | growth inhibition [2] -4.11% | viability increase [3] -4.72% | viability [4] 93.8% | viability [5] 94% | inhibition [6] 2.69% | RAM network inhibition [7] 8.64%

Oc1cnn(-c2ccccc2)c1
inactive: growth inhibition [1] -0.88% | growth inhibition [2] 3.54% | viability increase [3] -5.6% | viability [4] 92.8% | viability [5] 94.3% | inhibition [6] 0.91% | RAM network inhibition [7] -0.83%

Cc1ccc(/C=N/c2sc3c(c2C#N)CCC3)s1
inactive: growth inhibition [1] -1.95% | growth inhibition [2] -5.03% | viability increase [3] -0.97% | viability [4] 96.1% | viability [5] 93.8% | inhibition [6] 1.21% | RAM network inhibition [7] 7%

CC(C)C(C(=O)NC(C)(C)C)N1C(=O)c2ccccc2C1=O (configuration not stated)
inactive: growth inhibition [1] -7.04% | growth inhibition [2] 0.73% | viability increase [3] 0.34% | viability [4] 101% | viability [5] 101% | inhibition [6] -0.63% | RAM network inhibition [7] 12.4%

COc1ccccc1C(=O)Nc1nnc(-c2ccc(Cl)cc2)o1
inactive: growth inhibition [1] -2.96% | growth inhibition [2] 1.53% | viability increase [3] -1.3% | viability [4] 103% | viability [5] 98.1% | inhibition [6] 0.395% | RAM network inhibition [7] -0.25%
